The text below walks through data of ChEMBL document CHEMBL3244404, “Effect of sulfur substitution for the noncarbonyl oxygen in hemicholinium-3 and acetyl-seco-hemicholinium-3. Synthesis, biological activity, and structure-toxicity relationships” (J Med Chem, 1977).

Common to all, as to details: in vivo
Data set [1] in a line: Toxicity in ip dosed CD-1 mouse assessed as mortality in presence of 20 mg/kg, ip choline. The data set is classed as organism-based. Also noted: dose 20 mg/kg, route intraperitoneal.
Data set [2] in a line: Toxicity in ip dosed CD-1 mouse assessed as mortality in presence of 0.2 mg/kg, ip neostigmine. The data set is classed as organism-based. More on the design: dose 0.2 mg/kg, route intraperitoneal.
Data set [3] has as its system Mus musculus. Nature of the data set: Toxicity in ip dosed CD-1 mouse assessed as exophthalmos. The format is organism-based. The gist of the method: (§1)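 Compounds dissolved in normal saline (0.9% NaCl) and injected ip into mice. Signs were recorded as they appeared after dosing. Animals that died were autopsied immediately, with lungs and peritoneal cavity examined for excess fluid and heart and small intestine observed.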

In data set [4] the test system is Mus musculus. Nature of the data set: Toxicity in ip dosed CD-1 mouse assessed as mild to moderate ataxia. The format is organism-based. The gist of the method:
as §1

The test system of data set [5] is Mus musculus. The data set is described as follows: Toxicity in ip dosed CD-1 mouse assessed as respiratory difficulties. The format is organism-based. The gist of the method:
as §1

The test system of data set [6] is Mus musculus. Nature of the data set: Toxicity in ip dosed CD-1 mouse assessed as loss of righting response. The data set is classed as organism-based. The procedure, abridged: as §1
Data set [7] relates to Mus musculus. Nature of the data set: Toxicity in ip dosed CD-1 mouse assessed as SLUD syndrome. The data set is classed as organism-based. The procedure, abridged:
as §1

Data set [8] relates to Mus musculus. Nature of the data set: Toxicity in ip dosed CD-1 mouse assessed as clonic convulsions. The format is organism-based. The procedure, abridged:
as §1

Data set [9] relates to Mus musculus. The data set is described as follows: Toxicity in ip dosed CD-1 mouse assessed as cardiac contractions. The format is organism-based. The procedure, abridged:
as §1

Data set [10] deals with Mus musculus. The data set is described as follows: Toxicity in ip dosed CD-1 mouse assessed as increase in peristalsis of the small intestine. The format is organism-based. The gist of the method: as §1
In data set [11] the test system is Mus musculus. Nature of the data set: Toxicity in ip dosed CD-1 mouse assessed as excess fluids in lungs and peritoneal cavity. The data set is classed as organism-based. The gist of the method: as §1
Data set [12] deals with Mus musculus. Nature of the data set: Ratio of HC-3 LD50 to compound LD50 in CD-1 mouse. The format is ADME, organism-based. The gist of the method: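 Mice received the compounds ip, dissolved in normal saline (0.9% NaCl). Deaths were scored to derive the ip LD50 in mg/kg with 95% confidence limits. Each LD50 was also expressed as a ratio to that of HC-3. Signs were recorded in the animals that died, and immediate autopsy examined the heart, intestine, lungs and peritoneal cavity.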

With `C[N+]1(C)CCOC(O)(c2ccc(-c3ccc(C4(O)C[N+](C)(C)CCO4)cc3)cc2)C1.[Br-].[Br-]` (configuration not stated), the mortality turned out to be 15% in data set [1] and 90% in data set [2]. In addition, the Activity result in the data set with Mus musculus [3], in the data set with Mus musculus [4], with Mus musculus [5], in the data set with Mus musculus [6], in the data set on Mus musculus [7] and with Mus musculus [8] was “Toxic” throughout. The Activity entry in the data set on Mus musculus [9] is “Non-toxic”; with Mus musculus [10], “Toxic”; in the data set with Mus musculus [11] it was “Non-toxic”.
For `CC(=O)OCC[N+](C)(C)CC(=O)c1ccc(-c2ccc(C(=O)C[N+](C)(C)CCOC(C)=O)cc2)cc1.[Br-].[Br-]`, the values for the mortality in [1] and in data set [2] were 0% and 80%, respectively. The Activity result in the data set with Mus musculus [3], with Mus musculus [4], in the data set on Mus musculus [5], in the data set with Mus musculus [6], in the data set with Mus musculus [7] and in the data set on Mus musculus [8] was “Toxic” in each case. The Activity entry with Mus musculus [9] was “Non-toxic”; in the data set on Mus musculus [10], “Toxic”; in the data set with Mus musculus [11], “Non-toxic”. In addition, the Ratio in the data set with Mus musculus [12] was determined as 1.
On to `CC(=O)SCC[N+](C)(C)CC(=O)c1ccc(-c2ccc(C(=O)C[N+](C)(C)CCSC(C)=O)cc2)cc1.[Br-].[Br-]`, for which the mortality in [1] was 40%; in data set [2], 30%. For the same compound, the Activity entry with Mus musculus [3], in the data set with Mus musculus [4], in the data set on Mus musculus [5], in the data set on Mus musculus [6], in the data set with Mus musculus [7] and in the data set on Mus musculus [8] was “Toxic” throughout. The Activity result is reported as “Non-toxic” in the data set with Mus musculus [9], “Toxic” in the data set on Mus musculus [10] and “Non-toxic” with Mus musculus [11]. In the data set with Mus musculus [12], the Ratio is 1.
With `C[N+](C)(CCS)CC(=O)c1ccc(-c2ccc(C(=O)C[N+](C)(C)CCS)cc2)cc1.[Br-].[Br-]`, the figures for the mortality in data set [1] and in data set [2] were 10% and 70%, respectively. Moreover, the Activity result in the data set on Mus musculus [3], in the data set on Mus musculus [4], in the data set with Mus musculus [5], in the data set on Mus musculus [6], in the data set with Mus musculus [7] and in the data set on Mus musculus [8] was “Toxic” throughout. Also, the figures for the Activity entry in the data set on Mus musculus [9], with Mus musculus [10] and with Mus musculus [11] were “Non-toxic”, “Toxic” and “Non-toxic”, respectively. Besides, in the data set with Mus musculus [12], the Ratio was 226.

As usually defined, the mortality is the share of the test organisms that died.
